As usually defined, the inhibition is how much of the control response was suppressed. For orientation: IC50 means the concentration that gives 50% inhibition. A word on the Ki: it is the dissociation constant of the complex between target and ligand, obtained from inhibition or displacement. Low values mean tighter binding, high ones weaker binding. The term efflux ratio denotes a quotient of directional permeabilities that is used to spot active efflux. As a reminder, the clearance is the volume of plasma or blood freed of the substance per unit of time. In general, AUC(0-t) refers to the area under the concentration-time curve up to a stated or last time point. A word on the AUC(0-inf): it is total exposure, with the tail of the curve extrapolated. Low values mean low exposure, high ones high exposure. Usually Tmax stands for the time at which the peak concentration occurs. By Cmax is commonly meant the peak of the concentration-time curve. For orientation: bioavailability means dose-corrected exposure relative to a reference, in per cent.

Bounds are passed on as bounds.

From ChEMBL document CHEMBL3797202, “Novel Oxindole Sulfonamides and Sulfamides: EPZ031686, the First Orally Bioavailable Small Molecule SMYD3 Inhibitor” (ACS Med Chem Lett, 2016) come the findings set out here.

The target in series [1] is T1, Protein arginine N-methyltransferase 7 (Homo sapiens) (UniProt Q9NVM4).
T1 sequence (whole entry): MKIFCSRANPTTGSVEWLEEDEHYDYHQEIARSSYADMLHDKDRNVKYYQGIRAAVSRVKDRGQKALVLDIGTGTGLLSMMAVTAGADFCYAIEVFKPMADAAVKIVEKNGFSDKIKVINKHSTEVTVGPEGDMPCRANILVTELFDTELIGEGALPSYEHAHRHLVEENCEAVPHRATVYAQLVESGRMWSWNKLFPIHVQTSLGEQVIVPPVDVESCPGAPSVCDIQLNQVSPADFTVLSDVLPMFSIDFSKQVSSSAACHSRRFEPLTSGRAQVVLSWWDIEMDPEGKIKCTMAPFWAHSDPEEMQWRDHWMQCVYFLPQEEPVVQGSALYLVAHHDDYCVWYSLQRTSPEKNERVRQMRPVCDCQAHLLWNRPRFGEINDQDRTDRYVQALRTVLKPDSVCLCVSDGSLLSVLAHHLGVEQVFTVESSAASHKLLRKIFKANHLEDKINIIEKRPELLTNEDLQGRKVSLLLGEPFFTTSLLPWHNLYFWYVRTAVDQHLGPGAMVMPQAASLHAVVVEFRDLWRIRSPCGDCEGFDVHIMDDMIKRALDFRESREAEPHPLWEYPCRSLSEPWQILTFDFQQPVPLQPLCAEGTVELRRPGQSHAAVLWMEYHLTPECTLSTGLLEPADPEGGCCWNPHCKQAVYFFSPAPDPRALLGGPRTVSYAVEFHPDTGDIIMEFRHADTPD
As to the kind of experiment: Inhibition of PRMT7 (unknown origin) at 10 uM relative to control.

The target in series [2] is Histone-lysine N-methyltransferase SETDB1 (Homo sapiens) (UniProt Q15047). As to the kind of experiment: Inhibition of SETDB1 (unknown origin) at 10 uM relative to control.
Series [3] concerns the target T2, Histone-lysine N-methyltransferase SMYD3 (Homo sapiens, UniProt Q9H7B4).
T2 sequence (Q9H7B4 whole entry): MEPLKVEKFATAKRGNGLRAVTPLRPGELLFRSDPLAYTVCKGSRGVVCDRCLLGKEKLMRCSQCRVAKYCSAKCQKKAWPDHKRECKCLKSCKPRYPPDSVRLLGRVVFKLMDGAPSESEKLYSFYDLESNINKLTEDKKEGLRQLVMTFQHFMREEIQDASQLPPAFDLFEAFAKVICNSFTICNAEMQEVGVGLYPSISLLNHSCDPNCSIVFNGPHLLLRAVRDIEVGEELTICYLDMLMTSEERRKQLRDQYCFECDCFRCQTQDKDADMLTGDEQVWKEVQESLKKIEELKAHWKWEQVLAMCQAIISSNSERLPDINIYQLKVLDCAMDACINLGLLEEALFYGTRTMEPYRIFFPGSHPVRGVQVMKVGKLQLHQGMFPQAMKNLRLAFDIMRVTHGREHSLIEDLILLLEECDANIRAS
Nature of the series: Inhibition of full length N-terminal His-tagged SMYD3 (1 to 428 residues) (unknown origin) expressed in Escherichia coli using N-terminal GST-tagged MEKK2 as substrate preincubated for 30 mins followed by substrate addition by scintillation proximity assay in presence of [3H]SAM. (Scintillation proximity formats need no separation of bound from free tracer.)

Series [4] has as its target T2, Histone-lysine N-methyltransferase SMYD3. Nature of the series: Non-competitive inhibition of full length N-terminal His-tagged SMYD3 (1 to 428 residues) (unknown origin) expressed in Escherichia coli using varying N-terminal GST-tagged MEKK2 substrate and fixed SAM levels preincubated for 30 mins followed by substrate addition by filter plate assay.
Series [5] is described as follows: Efflux ratio of apparent permeability in human Caco2 cells at 10 uM incubated for 120 mins by LC-MS/MS analysis. The note with it: Caco-2. It is filed as ADME, cell-based. The gist of the method: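 Permeability in Caco-2 cells, measured apical-to-basolateral as P_app (×10⁻⁶ cm/s). An efflux ratio is reported as the index of active efflux. This is part of an in vitro ADME screen run before mouse PK studies.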
A general note: Caco-2 monolayers are a common model of the intestinal barrier.

A short description of series [6]: Clearance in CD1 mouse at 1 mg/kg, iv as bolus dose measured up to 24 hrs by LC-MS/MS analysis. It is filed as ADME, organism-based. The note with it: in vivo. The gist of the method:
(§1)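 Male CD-1 mice received a single bolus: 1 mg/kg i.v., or 5 or 50 mg/kg p.o. Values are mean ± SD, n = 3. […] Bioavailability was determined separately for each oral dose.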

Series [7] is described as follows: Renal clearance in CD1 mouse at 1 mg/kg, iv as bolus dose measured up to 24 hrs by LC-MS/MS analysis. It is filed as ADME, organism-based, Kidney. The note with it: in vivo. In short, it runs like this: as §1
Series [8] can be described thus: Volume of distribution at steady state in CD1 mouse at 1 mg/kg, iv as bolus dose measured up to 24 hrs by LC-MS/MS analysis. It is filed as ADME, organism-based. The settings on record: in vivo, read-out: Vdss. In short, it runs like this:
as §1

The nature of series [9]: Terminal half life in CD1 mouse at 1 mg/kg, iv as bolus dose by LC-MS/MS analysis. The note with it: in vivo, read-out: beta t1/2 (converted). It is filed as ADME, organism-based. The gist of the method: as §1
The nature of series [10]: AUC (0 to last) in CD1 mouse at 1 mg/kg, iv as bolus dose measured up to 24 hrs by LC-MS/MS analysis. It is filed as ADME, organism-based. Also on record: dose 1 mg/kg, time 0 - last, route intravenous. The settings on record: in vivo. The gist of the method: as §1
Series [11] in a line: AUC (0 to infinity) in CD1 mouse at 1 mg/kg, iv as bolus dose measured up to 24 hrs by LC-MS/MS analysis. It is filed as ADME, organism-based. More on the design: dose 1 mg/kg, route intravenous, time infinity. The settings on record: in vivo. The gist of the method: as §1
A short description of series [12]: Terminal half life in CD1 mouse at 5 mg/kg, administered through oral gavage by LC-MS/MS analysis. It is filed as ADME, organism-based. The note with it: in vivo, read-out: beta t1/2 (converted). In short, it runs like this:
as §1

A short description of series [13]: Tmax in CD1 mouse at 5 mg/kg, administered through oral gavage by LC-MS/MS analysis. It is filed as ADME, organism-based. The settings on record: in vivo. In short, it runs like this: as §1
Series [14] is described as follows: Cmax in CD1 mouse at 5 mg/kg, administered through oral gavage measured up to 24 hrs by LC-MS/MS analysis. It is filed as ADME, organism-based. Also on record: dose 5 mg/kg, route oral. The settings on record: in vivo. The gist of the method: as §1
Series [15] can be described thus: AUC (0 to last) in CD1 mouse at 5 mg/kg, administered through oral gavage measured up to 24 hrs by LC-MS/MS analysis. More on the design: dose 5 mg/kg, route oral, time 0 - last. The note with it: in vivo. It is filed as ADME, organism-based. In short, it runs like this:
as §1

Series [16] can be described thus: AUC (0 to infinity) in CD1 mouse at 5 mg/kg, administered through oral gavage measured up to 24 hrs by LC-MS/MS analysis. It is filed as ADME, organism-based. More on the design: dose 5 mg/kg, time infinity, route oral. The note with it: in vivo. The gist of the method:
as §1

The nature of series [17]: Oral bioavailability in CD1 mouse at 5 mg/kg measured up to 24 hrs by LC-MS/MS analysis. It is filed as ADME, organism-based. The settings on record: in vivo. The gist of the method: as §1
A short description of series [18]: Terminal half life in CD1 mouse at 50 mg/kg, administered through oral gavage by LC-MS/MS analysis. It is filed as ADME, organism-based. The settings on record: in vivo, read-out: beta t1/2 (converted). The gist of the method: as §1
Series [19] can be described thus: Tmax in CD1 mouse at 50 mg/kg, administered through oral gavage by LC-MS/MS analysis. It is filed as ADME, organism-based. The settings on record: in vivo. In short, it runs like this: as §1
A short description of series [20]: Cmax in CD1 mouse at 50 mg/kg, administered through oral gavage measured up to 24 hrs by LC-MS/MS analysis. It is filed as ADME, organism-based. Also on record: dose 50 mg/kg, route oral. The note with it: in vivo. In short, it runs like this: as §1
Series [21] is described as follows: AUC (0 to last) in CD1 mouse at 50 mg/kg, administered through oral gavage measured up to 24 hrs by LC-MS/MS analysis. It is filed as ADME, organism-based. Also on record: dose 50 mg/kg, route oral, time 0 - last. The settings on record: in vivo. In short, it runs like this: as §1
Series [22] in a line: AUC (0 to infinity) in CD1 mouse at 50 mg/kg, administered through oral gavage measured up to 24 hrs by LC-MS/MS analysis. It is filed as ADME, organism-based. Also on record: dose 50 mg/kg, time infinity, route oral. The note with it: in vivo. The gist of the method:
as §1

The nature of series [23]: Oral bioavailability in CD1 mouse at 50 mg/kg measured up to 24 hrs by LC-MS/MS analysis. It is filed as ADME, organism-based. The settings on record: in vivo. In short, it runs like this: as §1
Series [24] can be described thus: Drug excretion in CD1 mouse urine at 1 mg/kg, iv as bolus dose after 24 hrs by LC-MS/MS analysis. It is filed as ADME, organism-based. The settings on record: read-out: Drug excretion. The gist of the method:
as §1

For the compound `O=C1Cc2cc(C(=O)N[C@H]3C[C@H]4CC[C@@H](C3)N4S(=O)(=O)N3CCC(NCc4ccccc4)CC3)c(Cl)cc2N1`, the inhibition in series [1] and in series [2] was < 30% in each case.
Turning to `O=C1Cc2cc(C(=O)N[C@H]3C[C@H]4CC[C@@H](C3)N4S(=O)(=O)CC3CCN(CCCC(F)(F)F)CC3)c(Cl)cc2N1`, in series [3], the 50% inhibitory concentration (IC50) was 3 nM. The inhibition in series [1] and in series [2] was < 30% each time. Besides, affinity in [4] was put at a Ki of 1.1 nM. Also, the efflux ratio at 2 h, 10 µM in series [5] was found to be 41. Besides, the clearance in series [6] is 27 mL/min/kg. In [7], this compound showed a CL renal at 24 h of 5.3 mL/min/kg. In series [8], the Vd was determined as 2.3 L/kg. The half-life was 1.7 h in series [9], 2.7 h in series [12] and 2.2 h in [18]. In addition, the figures for the AUC(0-t) at 24 h in [10], in series [15] and in series [21] were 603 ng·h/mL, 1280 ng·h/mL and 21200 ng·h/mL, respectively. For the same compound, the total exposure AUC(0-inf) stood at 616 ng·h/mL in [11], 1480 ng·h/mL in series [16] and 21200 ng·h/mL in [22]. Further, the Tmax in [13] was determined as 0.89 h; in series [19], 1.3 h. The Cmax came to 345 ng/mL in series [14] and 4690 ng/mL in series [20]. For the same compound, the values for the bioavailability in [17] and in [23] were 48% and 69%, respectively. Also, in series [24], the dose excreted at 24 h was 20%.
